SMILES strings stand for the structures. Active and inactive are the calls of the source. The rule behind the calls is not given here.

The record followed here is ChEMBL document CHEMBL3259647, “Design, synthesis, and biological evaluation of potent dual agonists of nuclear and membrane bile acid receptors” (J Med Chem, 2014).

Assay [1] deals with T1, Bile acid receptor (Homo sapiens) (UniProt Q96RI1).
T1 sequence (whole entry): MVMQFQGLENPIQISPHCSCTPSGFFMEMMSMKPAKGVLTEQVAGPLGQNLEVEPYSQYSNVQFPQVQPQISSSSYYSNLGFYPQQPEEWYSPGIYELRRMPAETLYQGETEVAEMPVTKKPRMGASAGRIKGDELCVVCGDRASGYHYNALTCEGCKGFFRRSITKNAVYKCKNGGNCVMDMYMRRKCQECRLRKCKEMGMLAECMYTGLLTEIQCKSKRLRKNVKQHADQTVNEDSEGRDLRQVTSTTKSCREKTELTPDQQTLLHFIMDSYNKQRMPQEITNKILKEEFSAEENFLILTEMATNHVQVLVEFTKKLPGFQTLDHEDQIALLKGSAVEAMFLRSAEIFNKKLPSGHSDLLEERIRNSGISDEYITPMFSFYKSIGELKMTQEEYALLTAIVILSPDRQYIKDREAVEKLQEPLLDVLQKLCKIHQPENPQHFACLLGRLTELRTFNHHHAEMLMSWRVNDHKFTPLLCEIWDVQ
Description: Antagonist activity at human FXR transfected in human HepG2 cells assessed as supression of CDCA-induced transcriptional activity at 50 uM by beta-galactosidase reporter gene assay. It counts as cell-based. A digest of the protocol:
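HepG2 cells (MEM with Earle's salts, 10% FBS, 37 °C; 5 × 10⁴ cells/well) transfected with pSG5-FXR, pSG5-RXR, pCMV-βgal and p(hsp27)-TK-LUC IR1 reporter. 24 h post-transfection, treated 18 h with 10 μM CDCA plus 50 μM compound. Luciferase in lysates normalized to β-galactosidase activity. Statistics versus CDCA alone.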
For orientation: Reporter assays use an easily measured gene product as a stand-in for the process of interest.

Another assay concerns HEK-293T. Description: Induction of cAMP production in GP-BAR1-deficient HEK293T cells at 10 uM by cAMP responsive element containing luciferase reporter gene assay. The conditions noted are these: Homo sapiens. The assay is classed as functional, cell-based. In short, it runs like this:
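Control transfection of HEK-293T with only the pGL4.29 CRE-luciferase and pGL4.70 Renilla vectors, without GP-BAR1. 24 h after transfection, cells exposed 18 h to 10 μM compound. Luciferase normalized to Renilla.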

In the case of `C[C@H](CCCO)[C@H]1CC[C@H]2[C@@H]3[C@@H](O)C[C@@H]4C[C@H](OS(=O)(=O)O)CC[C@]4(C)[C@H]3CC[C@]12C`, the outcome (in assay [1]; in the assay on HEK-293T) was inactive. As for `C[C@H](CCCOS(=O)(=O)O)[C@H]1CC[C@H]2[C@@H]3[C@@H](O)C[C@@H]4C[C@H](OS(=O)(=O)O)CC[C@]4(C)[C@H]3CC[C@]12C`, the result (in assay [1]; in the assay with HEK-293T) was inactive. Take `CC[C@H]1[C@@H](OS(=O)(=O)O)[C@@H]2[C@H](CC[C@]3(C)[C@@H]([C@H](C)CCOS(=O)(=O)O)CC[C@@H]23)[C@@]2(C)CC[C@@H](OS(=O)(=O)O)C[C@@H]12`: the outcome (in assay [1]; in the assay on HEK-293T) was inactive. For `CC[C@H]1[C@@H](OS(=O)(=O)O)[C@@H]2[C@H](CC[C@]3(C)[C@@H]([C@H](C)CCCOS(=O)(=O)O)CC[C@@H]23)[C@@]2(C)CC[C@@H](OS(=O)(=O)O)C[C@@H]12`, the result (in assay [1]; in the assay on HEK-293T) was inactive.

Regarding `C[C@H](CCCOS(=O)(=O)O)[C@H]1CC[C@H]2[C@@H]3[C@@H](OS(=O)(=O)O)C[C@@H]4C[C@H](OS(=O)(=O)O)CC[C@]4(C)[C@H]3CC[C@]12C`, the result (in assay [1]; in the assay with HEK-293T) was inactive.

For the compound `C[C@H](CCCCCOS(=O)(=O)O)[C@H]1CC[C@H]2[C@@H]3[C@H](OS(=O)(=O)O)C[C@@H]4C[C@H](OS(=O)(=O)O)CC[C@]4(C)[C@H]3CC[C@]12C`, the outcome (in assay [1]; in the assay with HEK-293T) was inactive.

Consider `C[C@H](CCCCCOS(=O)(=O)O)[C@H]1CC[C@H]2[C@@H]3[C@@H](O)C[C@@H]4C[C@H](OS(=O)(=O)O)CC[C@]4(C)[C@H]3CC[C@]12C`, for which the result (in assay [1]; in the assay on HEK-293T) was inactive. As to `C=C[C@@]1(C)CC(=O)[C@]2(O)[C@@]3(C)[C@@H](O)CCC(C)(C)[C@@H]3[C@H](O)[C@H](OC(C)=O)[C@@]2(C)O1`, the outcome in the assay on HEK-293T was Active. On to `C[C@H](CCC(=O)O)[C@H]1CC[C@H]2[C@@H]3[C@H](O)C[C@@H]4C[C@H](O)CC[C@]4(C)[C@H]3CC[C@]12C`, for which the outcome in the assay on HEK-293T was inactive. Consider `C[C@H](CCCCCOS(=O)(=O)O)[C@H]1CC[C@H]2[C@@H]3[C@@H](OS(=O)(=O)O)C[C@@H]4C[C@H](OS(=O)(=O)O)CC[C@]4(C)[C@H]3CC[C@]12C`, for which the result (in assay [1]; in the assay with HEK-293T) was inactive. As to `C[C@H](CCCOS(=O)(=O)O)[C@H]1CC[C@H]2[C@@H]3[C@H](OS(=O)(=O)O)C[C@@H]4C[C@H](OS(=O)(=O)O)CC[C@]4(C)[C@H]3CC[C@]12C`, the outcome (in assay [1]; in the assay with HEK-293T) was inactive. Turning to `C[C@H](CCCOS(=O)(=O)O)[C@H]1CC[C@H]2[C@@H]3[C@@H](O)C[C@@H]4C[C@H](O)CC[C@]4(C)[C@H]3CC[C@]12C`, the result (in assay [1]; in the assay on HEK-293T) was inactive. In the case of `C[C@H](CCCCCOS(=O)(=O)O)[C@H]1CC[C@H]2[C@@H]3[C@@H](O)C[C@@H]4C[C@H](O)CC[C@]4(C)[C@H]3CC[C@]12C`, the result (in assay [1]; in the assay on HEK-293T) was inactive. With `C[C@H](CCCOS(=O)(=O)O)[C@H]1CC[C@H]2[C@@H]3[C@H](O)C[C@@H]4C[C@H](O)CC[C@]4(C)[C@H]3CC[C@]12C`, the result (in assay [1]; in the assay on HEK-293T) was inactive.
